# Shown are actives, neighbours in structure and some others; about 2.2% of the full set was active somewhere.
# PHOSPHO1 block: blocks human PHOSPHO1 phosphatase activity; recombinant PHOSPHO1, absorbance phosphatase assay; inhibition, % at 13.3 µM; actives 1.1% (n = 290,000); in the data active = inhibition above about 60%
# Target sequence (Q8TCT1 whole entry, looked up): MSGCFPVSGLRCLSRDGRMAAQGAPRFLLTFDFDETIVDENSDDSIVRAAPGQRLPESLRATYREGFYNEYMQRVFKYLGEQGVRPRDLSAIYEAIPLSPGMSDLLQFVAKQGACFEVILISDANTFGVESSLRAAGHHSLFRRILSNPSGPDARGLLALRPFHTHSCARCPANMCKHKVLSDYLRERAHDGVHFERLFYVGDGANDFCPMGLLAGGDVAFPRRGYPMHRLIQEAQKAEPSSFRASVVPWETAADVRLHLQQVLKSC
# PvdQ inh: P. aeruginosa PvdQ acylase inhibition. inhibition, % at 10 µM. actives 0.063% (n = 340,000). purified PvdQ acylase, fluorescence plate reader. AID 488965; in the data active = inhibition above about 30%, passing the limit was not always enough;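 note: 0% = vehicle neutral wells and 100% = reference inhibitor wells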
# IMP-1 inh: blocks Pseudomonas aeruginosa IMP-1 metallo-beta-lactamase | actives 0.45% (n = 290,000) | inhibition, % at 5.6 µM | purified IMP-1, nitrocefin hydrolysis, epi-absorbance fluorescence;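 active = inhibition above the mean plus 3 SD of all compounds in the same screening run, cut at about 4.5% in these data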;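 note: 0% = IMP-1 with DMSO and 100% = DMSO wells lacking enzyme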
#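 assay system = purified recombinant IMP-1 metallo-beta-lactamase enzyme | schedule = 15 min preincubation plus 25 min reaction at 25 °C | signal = Epi-absorbance fluorescence, 480 nm excitation, 530 nm emission | read-out basis = percent inhibition from optical density relative to buffer-blank wells | controls = IMP-1 with DMSO as 0%, enzyme-free DMSO as 100%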
# VIM-2 inhibitor: blocks Pseudomonas aeruginosa VIM-2 metallo-beta-lactamase; inhibition, % at 5.6 µM; AID 1527; purified VIM-2, nitrocefin hydrolysis, epi-absorbance fluorescence; actives 0.89% (n = 290,000);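 active = inhibition above the mean of all tested compounds plus 3 SD, cutoff set per screening run, cut at about 7.5% in these data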;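 note: red hydrolysis product quenches plate fluorescence so inhibitors raise well fluorescence; 0% = enzyme with DMSO and 100% = DMSO without enzyme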
# Yeast superoxide: caloric restriction mimetics inhibiting age-related superoxide in yeast; S. cerevisiae aged cells, superoxide DHE fluorescence; stronger effect = lower value; superoxide response (% of plate mean), % at 10 µM; actives 0.18% (n = 330,000);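 active = superoxide response under a set limit, about three screen SD below normal, cut at about 65% in these data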;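 note: yeast aged for seven days with compound at 30 °C before DHE staining; 100% = average MFI of all compound-treated wells on the plate with controls excluded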
# * marks the source's active call; other numbers are inactive results; nt = no result given.
SMILES,PHOSPHO1 block,PvdQ inh,IMP-1 inh,VIM-2 inhibitor,Yeast superoxide
CCc1c(C(C)S(=O)(=O)c2ccc(C)cc2)[nH]c(=O)n1-c1ccc(C)cc1 (stereo not drawn),90*,-23,0,-1,116
O=C(CSc1n[nH]c(-c2ccccc2Br)n1)NC(=O)NCc1ccco1,-18,0,-2,-4,100
CCOC(=O)C1(CC)NC(c2ccc(OC)cc2OC)C2C(=O)N(C)C(=O)C21 (stereo not drawn),25,-13,-1,-2,93
COc1ccccc1OCC(=O)NCCCn1ccnc1,16,-4,1,-4,138
COc1cc(C)c(CN2CCN(C(C)C(=O)NC(C)c3ccccc3)CC2)cc1OC (stereo not drawn),20,-7,-3,-3,100
O=C(NCc1ccccc1F)C1CCCN1S(=O)(=O)c1ccc(F)cc1 (stereo not drawn),3,7,-1,0,114
Cc1cc(C)c(O)c(NC(=S)NC(=O)Cc2ccccc2)c1,19,-15,0,0,89
CCOc1ccc(N(CC(=O)Nc2ccccc2)S(C)(=O)=O)cc1,80*,6,-3,-3,99
O=[N+]([O-])c1ccc(S(=O)(=O)Nc2ccccn2)cc1,14,-11,-3,0,100
COCC(C)n1c(C)cc(C(=O)CSc2nnc(N)s2)c1C (stereo not drawn),99*,6,-5,-4,96
C=CCOC(=O)C1=C(C)NC(SCC(=O)Nc2nccs2)=C(C#N)C1c1cccs1 (stereo not drawn),62*,-1,-2,-3,95
Cc1ccc(NC(=O)CSCC(=O)N2CCN(Cc3ccc4c(c3)OCO4)CC2)cc1,30,-12,-2,-6,106
CCC1(N(C(C)=O)c2ccc(OC)cc2)C(=O)c2ccccc2C1=O,-11,-5,21*,0,93
O=S(=O)(c1ccc(Cl)c(NC(=S)N/N=C/c2c(F)cccc2F)c1)N1CCOCC1,-2,5,-3,10*,133
CCN(C[C@H]1N[C@@](CC)(C(=O)OC)[C@H]2C(=O)N(C)C(=O)[C@@H]12)C(=O)Nc1ccc(C)cc1,nt,4,nt,nt,106
C=C1CCC[C@]2(C)C[C@H]3OC(=O)C(CNCCN(C)C)[C@H]3CC12 (stereo partly drawn),nt,-8,-3,-2,95
Cc1cccc(-c2nc(NCCCN3CCOCC3)c3ccccc3n2)c1,16,4,-4,7.7*,104
CN[C@H](C)C(=O)NC[C@H]1O[C@@H](n2cnc3c(N)ncnc32)[C@H](O)[C@@H]1O,nt,11,nt,nt,108
CCOc1ccccc1N(CC(=O)OC)S(C)(=O)=O,6,-11,4.9*,-2,97
O=C(Cc1ccccc1)NNC(=S)NC(=O)c1cccs1,86*,nt,-2,-3,94
CCC(C)c1c(O)nc(SCC(=O)c2ccccc2)[nH]c1=O (stereo not drawn),-5,-14,4.7*,-1,91
Cc1ccc(C(=O)NCc2ccco2)c(C)c1,-2,-19,-2,-1,105
Oc1ccc(Cl)cc1Sc1cc(Cl)ccc1O,nt,14,nt,nt,nt
Cn1cnc([N+](=O)[O-])c1Sc1ncccc1N,102*,-22,-3,-4,101
Nc1cc([N+](=O)[O-])ccc1Nc1ccc(O)cc1,-63,2,-4,-2,63*
SMILES,PHOSPHO1 block,PvdQ inh,IMP-1 inh,VIM-2 inhibitor,Yeast superoxide
Cc1nc(CCNS(=O)(=O)c2cccnc2)cs1,56,-4,-4,-3,98
CCCn1c(SCC(=O)Nc2nnc(C)s2)nnc1C1CC1,20,-16,-2,7.8*,96
c1ccc(-c2nc(CSc3nnnn3-c3ccccc3)cs2)cc1,14,1,-6,-1,108
CCc1ccc(C2C(C#N)=C(N)SC(N)=C2C#N)s1,5,1,-2,-3,92
O=C1CC(c2ccccc2)Oc2ccccc21 (stereo not drawn),nt,0,nt,nt,nt
CCOC(=O)C[n+]1c(C)sc2ccc(OC)cc21,92*,-4,-3,-2,83
O=C(NC1CCCCC1)NC1CCN(C(=S)NCc2ccco2)CC1,82*,7,-3,-2,103
Cc1ccc(S(=O)(=O)NNc2ccccc2)c(C)c1,76*,-8,-1,-2,104
COC(=O)c1c(NC(=O)C(=O)N2CCOCC2)sc2c1CCCC2,12,-8,-1,6,96
CCOc1ccc(S(=O)(=O)N2CCCCC2)cc1NC(=O)Cc1ccsc1,nt,-16,nt,nt,92
Cc1ccc2ncccc2c1NS(=O)(=O)c1ccccc1,98*,-7,-2,-4,91
CC1=C(C(=O)Nc2ccccc2C(F)(F)F)C(c2sccc2C)NC(=S)N1 (stereo not drawn),19,-4,-3,-3,107
CC(=O)N1CC(C)Oc2ccc(S(=O)(=O)NC(CC(=O)O)c3ccccc3C)cc21 (stereo not drawn),65*,-7,-2,-2,92
CC(Oc1ccccc1)C(=O)Nc1cccc([N+](=O)[O-])c1 (stereo not drawn),60*,-9,-2,-1,87
Cc1cccc(C(=O)Nc2cc(S(=O)(=O)N3CCOCC3)ccc2N2CCCC2)c1,nt,-6,nt,nt,nt
CSC1=N/C(=C\c2cccc(F)c2)C(=O)S1,67*,-7,-2,-4,102
O=C(Nc1cccnc1)/C(N=Nc1cccnc1)=C(\O)c1ccccc1,-4,-8,-4,10*,95
O=C(C[n+]1ccc2ccccc2c1)Nc1cc(C(F)(F)F)ccc1Cl,1,-2,-3,-2,59*
O=c1[nH]cnc(O)c1C(c1ccc([N+](=O)[O-])cc1)c1c(O)nc[nH]c1=O,5,-9,1,1,98
Cc1csc(NC(=O)CSc2nc3ccccc3s2)n1,28,5,4.6*,-1,87
C=CCOC(=O)C1=C(C)NC(SCC(=O)Nc2nccs2)=C(C#N)C1c1ccc(Cl)cc1 (stereo not drawn),67*,-14,1,-4,101
Cc1ccc(NC(=S)NNC(=O)c2c([N+](=O)[O-])c(C)nn2C)cc1,76*,-22,-5,-3,98
CSC1=NS(=O)(=O)c2c(C)nn(C)c2S1,90*,-10,-4,0,86
COC(=O)CSc1nnc2n1C(C)(C)Cc1ccccc1-2,5,3,-3,-2,105
CCCCN(CC)CCNC(=O)c1cc2c(=O)[nH]c3ccc(C)cc3c2s1,18,-15,-3,8.3*,106
COc1ccc([N+](=O)[O-])cc1N(CC(=O)NCCCOC(C)C)S(C)(=O)=O,32,-4,-1,1,97

# High-throughput results from PubChem.
